Published values from different studies.
Compare with care: the assays were run in different laboratories.
Target: Glycogen synthase kinase-3 alpha (GSK3A, Homo sapiens, UniProt P49840)

CCCCNc1ncc2c(-c3ccc(F)cc3)nn(C[C@H]3CC[C@H](N)CC3)c2n1 — inhibition (target engagement in cells, inhibitor, chemoproteomics; 20 mM): 6%
Nc1c(C(=O)NCc2ccc(C(=O)NCCCC3CCCCC3)cc2)cnn1-c1ccccc1 — remaining binding (cell-free assay, competition with immobilised ligand; 0.1 µM): 100%
Nc1nc(Nc2ccc(S(N)(=O)=O)cc2)sc1C(=O)c1ccccc1[N+](=O)[O-] — inhibition (enzyme activity, inhibitor; 0.1 µM): 73 to 75%
Cc1ccc(Nc2nccc(N(C)c3ccc4c(C)n(C)nc4c3)n2)cc1S(N)(=O)=O — inhibition (enzyme activity, inhibitor; 10 µM): 48%
N#CCCc1ccc2c(c1)-c1[nH]c3ccc([N+](=O)[O-])cc3c1CC(=O)N2 — remaining signal (cell-free assay; 0.5 µM): 0.804%
O=C(NCc1ncc(C(F)(F)F)cc1Cl)c1ccc2c(c1)C1(CCS(=O)(=O)CC1)[C@@H](C1CC1)N2S(=O)(=O)c1ccc(F)cc1 — remaining binding (cell-free assay, competition with immobilised ligand; 1 µM): 100%
Cn1cnc(Br)c1C1=CN(c2ncnc3[nH]cnc23)CCS1 — inhibition (enzyme activity, inhibitor, radiometric; 50 nM): 14.8%
COc1cc(Cl)c(C(=O)N[C@@H](CN[C@H]2CC[C@@H](N)CC2)Cc2ccc(C#N)cc2)cc1-c1ccc(CN[C@H](C)c2ccc(C)cc2)o1 — remaining activity (enzyme activity, inhibitor; 1 µM): 106%
Cc1sc(C(=O)NC2COC2)cc1-n1cc(NC(=O)Nc2c(F)cccc2Cl)cn1 — remaining activity (enzyme activity, inhibitor; 10 µM): 128%
CC(C)(C)c1nc(-c2cccc(NS(=O)(=O)c3c(F)cccc3F)c2F)c(-c2ccnc(N)n2)s1 — remaining activity (enzyme activity, inhibitor, radiometric; 1 µM): 97%
CO[C@@H](C)c1c(Nc2ccc([C@@H](N(C)C(=O)C3CCS(=O)(=O)CC3)C(F)(F)F)cc2)cnc2cc(Cl)nn12 — remaining binding (cell-free assay, competition with immobilised ligand; 1 µM): 94%
COc1cc2ncnc(Nc3ccc(F)c(Cl)c3)c2cc1OCCCN1CCOCC1 — remaining signal (cell-free assay; 0.5 µM): 99.7%
CC/C(=N\NC(=O)NCc1cccc(O)c1)c1ccc(O)c(C)c1O — inhibition (enzyme activity, inhibitor; 0.1 µM): 2.8%
CCN(CC)CCNC(=O)c1c(C)[nH]c(/C=C2\C(=O)Nc3ccc(F)cc32)c1C — inhibition (enzyme activity, inhibitor; 10 µM): 36%
O=C(N1CCS(=O)(=O)CC1)N1C[C@H](c2ccc(OC(F)(F)F)cc2)C[C@H](c2nc(C3CC3)no2)C1 — remaining binding (cell-free assay, competition with immobilised ligand; 1 µM): 100%
COc1cc2ncnc(Nc3ccc(Oc4ccccc4)cc3C)c2cc1OC — inhibition (enzyme activity, inhibitor; 1 µM): 4%
O=C1NC(=O)c2cc(Nc3ccc(F)cc3)c(Nc3ccc(F)cc3)cc21 — remaining signal (cell-free assay, inhibitor; 0.5 µM): 88.2%
Cc1c[nH]c2nccc(Oc3c(F)cc(Nc4cc(Cl)nc(N)n4)cc3F)c12 — remaining binding (cell-free assay, competition with immobilised ligand; 0.1 µM): 95%
